Screening data from PubChem.
Shown is part of a subset that was picked to be rich in hits.
PvdQ inh: P. aeruginosa PvdQ acylase inhibitors, primary screen, biochemical, fluorescence, plate reader and imaging, single point; PvdQ acylase [Pseudomonas aeruginosa LESB58]; purified PvdQ acylase; inhibition, % at 10 µM; 0.063% of 340,000 active; in the data active = inhibition above about 30%, passing the limit was not always enough;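 also: 0% = vehicle neutral wells and 100% = reference inhibitor wells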
UPR CHOP act: activators of apoptotic CHOP UPR arm, primary screen, cell-based, CHO-CHOP luciferase reporter, luminescence, uHTS; UPR activation; percent of tunicamycin response over DMSO baseline; activation, % at 10 µM; 0.34% of 330,000 active; AID 449763, 2010;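 active = at 10 µM dose, activation of 40% or more, normalized to positive control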;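 also: 100% = tunicamycin at 10 µg/mL and 0% = DMSO alone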
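measured by = luciferase luminescence | assay system = CHO-CHOP cells, stable luciferase reporter of PERK-eIF2a-CHOP signalling | amount = 500 reporter cells seeded per well | timing = 6 h compound exposure at 37 °C after overnight seeding | controls = positive tunicamycin 10 µg/mL, negative DMSO alone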
UPR XBP1 act: activators of adaptive XBP1 UPR arm, primary screen, cell-based, CHO-XBP1 luciferase reporter, luminescence, uHTS; IRE1-XBP1 UPR activation; percent of tunicamycin response, DMSO as zero; activation, % at 20 µM; 0.33% of 330,000 active; AID 463104, 2010;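 active = versus positive control, 20 µM dose yields 30% or more activation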;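 also: 100% = tunicamycin at 10 µg/mL and 0% = DMSO only wells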
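Material: CHO-XBP1 cells stably carrying IRE1-XBP1-driven luciferase reporter / Amount: 1000 cells per well / Compound: 20 µM, 1% DMSO / Times: 6 h treatment, 37 °C / Detection: luciferase luminescence / Measure: % activation of reporter signal versus tunicamycin and DMSO controls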
CHOP inh: inhibitors of CHOP promoter induction, primary screen, cell-based, unfolded protein response, luciferase reporter | CHO-K1 CHOP-promoter luciferase, tunicamycin-induced, 15-18 h | inhibition, % at 10 µM | 3.8% of 220,000 active | AID 2732, 2010;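 active = compounds that reduced the stress-induced luciferase reporter signal by more than about 70% of percent inhibition, limit read from the data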;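 also: 0% = tunicamycin plus vehicle and 100% = wells without tunicamycin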
* marks the source's active call; other numbers are inactive results.

`COC(=O)C1CCN(C2CC(=O)N(c3cc(C)cc(C)c3)C2=O)CC1` (stereo not given) gave PvdQ inh 36*, UPR CHOP act 0, UPR XBP1 act 1 and CHOP inh 2.
For Cc1ccc(S(=O)(=O)Nc2ccc(N3CCCCC3)cc2)cc1 the results were PvdQ inh 3, UPR CHOP act 2, UPR XBP1 act -3 and CHOP inh 52.
`N#C/C(=C/c1ccc(N2CCOCC2)o1)c1ccc(Br)cc1` gave PvdQ inh 1, UPR CHOP act 4, UPR XBP1 act 1 and CHOP inh 26.
Screening COC(=O)c1ccn(CSc2cc(Cl)ccc2Cl)n1 returned PvdQ inh 9, UPR CHOP act 1 and UPR XBP1 act -1.
For O=C(Nc1ccc(C(F)(F)F)cc1Cl)c1ccc(Cn2cc(Br)cn2)o1 the results were PvdQ inh -12, UPR CHOP act -2, UPR XBP1 act -2 and CHOP inh 73*.
c1ccc(CSc2ncccn2)cc1 was read as PvdQ inh -9, UPR CHOP act 2, UPR XBP1 act 4 and CHOP inh 37.
For CCOc1cccc2cc(C(=O)N3CCOCC3)c(=O)oc12 the results were PvdQ inh -7, UPR CHOP act 3 and UPR XBP1 act 1.
For Cc1nonc1NC(=O)CSc1nc(C2CCCCC2)nc2ccccc12 the results were PvdQ inh -15, UPR CHOP act 0, UPR XBP1 act -3 and CHOP inh -55.
O=[N+]([O-])c1ccc(O)c2ncccc12 was read as PvdQ inh 1, UPR CHOP act 6, UPR XBP1 act 6 and CHOP inh 87*.
For CCOC(=O)[C@@H]1[C@H]2COc3ccc(Br)cc3[C@@H]2N2C(=O)N(c3ccc(C)cc3)C(=O)[C@@]12C the results were PvdQ inh 1, UPR CHOP act 0 and UPR XBP1 act -5.
`Cc1cc(NC(=O)c2ccc(F)cc2F)n(-c2nc3ccccc3[nH]2)n1` gave PvdQ inh -4, UPR CHOP act 5, UPR XBP1 act 3 and CHOP inh 18.
`COc1cc(C(=O)N/N=C2\CCS(=O)(=O)c3ccc(F)cc32)cc(OC)c1OC` gave PvdQ inh -12, UPR CHOP act -2, UPR XBP1 act 1 and CHOP inh 73*.
NC(=S)n1[nH]c(-c2ccc([N+](=O)[O-])cc2)c(N=Nc2cccc(Cl)c2)c1=O was read as PvdQ inh 14, UPR CHOP act 0, UPR XBP1 act -4 and CHOP inh 83*.
For Cc1ccccc1N1CC(=O)N(c2ccccc2C)CC1=O the results were PvdQ inh -5, UPR CHOP act -3, UPR XBP1 act -3 and CHOP inh 4.
For FC(F)(F)c1nnc(-c2ccccc2)nc1Oc1ccc(Cl)cc1Cl the results were PvdQ inh -15, UPR CHOP act 3, UPR XBP1 act -4 and CHOP inh -61.
For O=C(Nc1nc(-c2ccccc2)cs1)c1ccc2c(c1)S(=O)(=O)c1ccccc1C2=O the results were PvdQ inh -9, UPR CHOP act 1, UPR XBP1 act 0 and CHOP inh 16.
Screening COC1=C(c2ccccc2)C(=O)c2ccccc2C1=O returned PvdQ inh -8, UPR CHOP act 0, UPR XBP1 act -3 and CHOP inh 7.
For O=C(N1CCCCC1)C1(c2ccccc2)CCCCC1 the results were PvdQ inh -17, UPR CHOP act -1 and UPR XBP1 act -4.
For Cn1c(=O)cc(-c2ccccc2)c2ccccc21 the results were PvdQ inh 3, UPR CHOP act 1, UPR XBP1 act 6 and CHOP inh 80*.
COc1ccc(CN(CCC(c2ccccc2)c2ccc(OC(C)C)cc2)C(=O)CCl)cc1OC (stereo not given) was read as PvdQ inh -7, UPR CHOP act -9, UPR XBP1 act -6 and CHOP inh 110*.
O=C1CCCCC1C(Nc1ccc(Br)cc1)c1ccccc1 (stereo not given) was read as PvdQ inh 13, UPR CHOP act -1, UPR XBP1 act 3 and CHOP inh 80*.
For S=C(c1ccc(-c2ccc(Cl)c(Cl)c2)o1)N1CCOCC1 the results were PvdQ inh -12, UPR CHOP act 2, UPR XBP1 act 0 and CHOP inh 47.
Screening CCOC(=O)CCCCCC(=O)Nc1ccc2c(c1)CC(=O)N([C@H](C)CO)C[C@H](C)[C@H](CN(C)S(=O)(=O)c1ccc(OC)cc1)O2 returned PvdQ inh -9, UPR CHOP act -1 and UPR XBP1 act -1.
